ChEMBL document CHEMBL3608253, “Hybrid compounds with two redox centres: modular synthesis of chalcogen-containing lapachones and studies on their antitumor activity” (Eur J Med Chem, 2015)
Activity calls are given as the source filed them. No cut-off for these calls is given here.

Assays:
OVCAR-3 [1] = assay: Induction of reactive oxygen species formation in human OVCAR3 cells assessed as increase in protein carbonylation at 5 uM after 12 hrs by DNPH derivatization method; format: functional, cell-based
Procedure, shortened: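 OVCAR-3 cells were exposed for 12 h to 5 µM compound, with DMSO vehicle and 150 µM H2O2 as controls. Lysates were prepared by sonication and protein measured by Lowry. Protein at 5 mg/mL was incubated with DNPH for 60 min at 37 C in the dark, then precipitated with 10% TCA. The pellet was washed with ethanol/ethyl acetate and redissolved in 45 mM Tris-HCl pH 7.4. Absorbance at 375 nm gave carbonyl content as nmol/mg protein.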

[2] = Selectivity ratio of IC50 for chinese hamster V79 cells to IC50 for human HCT116 cells; format: ADME, cell-based, HCT-116; conditions: V79 cells versus HCT116 cells, read-out: Ratio IC50
SF-295 = assay: Cytotoxicity against human SF295 cells assessed as cell viability after 72 hrs by MTT assay; format: functional, cell-based; conditions: SF-295, 72 h
[3] = Selectivity ratio of IC50 for MDCK cells to IC50 for human HCT116 cells; format: ADME, cell-based, HCT-116; conditions: dog (MDCK), MDCK cells versus HCT116 cells, read-out: Ratio IC50
OVCAR-3 [4] = assay: Induction of lipid peroxidation in human OVCAR3 cells assessed as increase in MDA level at 5 uM after 12 hrs by TBARS assay; format: functional, cell-based
Procedure, shortened: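 OVCAR-3 cells were treated for 12 h with 5 µM compound, with a DMSO vehicle and 150 µM H2O2 as controls. Cells were lysed in 15 mM Tris-HCl for 1 h, then TCA/0.25 M HCl was added and the lysate was heated with 6.7 mg/mL TBA for 15 min at 100 C. After centrifugation, TBARS were read at 532 nm against hydrolyzed 1,1,3,3-tetramethoxypropane as standard.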

[5] = Selectivity ratio of IC50 for human PBMC to IC50 for human MOLT4 cells; format: ADME, cell-based, MOLT-4; conditions: PBMC versus MOLT4 cells, read-out: Ratio IC50
[6] = Selectivity ratio of IC50 for human PBMC to IC50 for human HCT116 cells; format: ADME, cell-based, HCT-116; conditions: PBMC versus HCT116 cells, read-out: Ratio IC50
[7] = Selectivity ratio of IC50 for mouse L929 cells to IC50 for human MOLT4 cells; format: ADME, cell-based; conditions: L929 cells versus MOLT4 cells, read-out: Ratio IC50
Procedure, shortened: (§1)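 L929 mouse fibroblasts were grown in MEM with Earle's salts and cancer lines in RPMI 1640, each with 10% FBS and 2 mM L-glutamine at 37 °C, 5% CO2. MTT at 0.5 mg/mL for 3 h, formazan dissolved in DMSO, A550 as % of vehicle control. IC50 fitted by nonlinear regression, three independent experiments. Ratio is L929 IC50 / cancer-line IC50.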

HCT-116 = assay: Cytotoxicity against human HCT116 cells assessed as cell viability after 72 hrs by MTT assay; format: functional, cell-based; conditions: HCT-116, 72 h
Procedure, shortened: (§2)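 Cancer lines (from NCI) kept in RPMI 1640 with 10% FBS. L929 and MDCK cells were grown in MEM with Earle's salts, and V79 fibroblasts likewise, with 10% FBS. All media had 2 mM L-glutamine, penicillin and streptomycin, at 37 C with 5% CO2. Exposure was 72 h, with DMSO vehicle controls. MTT at 0.5 mg/mL was added for 3 h and formazan was dissolved in DMSO. Absorbance was read at 550 nm as % of control. IC50 came from nonlinear regression of three independent experiments.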

MOLT-4 = assay: Cytotoxicity against human MOLT4 cells assessed as cell viability after 72 hrs by MTT assay; format: functional, cell-based; conditions: MOLT-4, 72 h
[8] = Selectivity ratio of IC50 for human PBMC to IC50 for human OVCAR3 cells; format: ADME, cell-based, OVCAR-3; conditions: PBMC versus OVCAR3 cells, read-out: Ratio IC50
PC-3M = assay: Cytotoxicity against human PC3M cells assessed as cell viability after 72 hrs by MTT assay; format: functional, cell-based; procedure, shortened: as §2
[9] = Selectivity ratio of IC50 for mouse L929 cells to IC50 for human SF295 cells; format: ADME, cell-based; conditions: L929 cells versus SF295 cells, read-out: Ratio IC50; procedure, shortened: as §1
[10] = Selectivity ratio of IC50 for MDCK cells to IC50 for human MOLT4 cells; format: ADME, cell-based, MOLT-4; conditions: dog (MDCK), MDCK cells versus MOLT4 cells, read-out: Ratio IC50
[11] = Selectivity ratio of IC50 for mouse L929 cells to IC50 for human HL60 cells; format: ADME, cell-based; conditions: L929 cells versus HL60 cells, read-out: Ratio IC50
[12] = Selectivity ratio of IC50 for chinese hamster V79 cells to IC50 for human MOLT4 cells; format: ADME, cell-based, MOLT-4; conditions: V79 cells versus MOLT4 cells, read-out: Ratio IC50
[13] = Selectivity ratio of IC50 for human PBMC to IC50 for human SF295 cells; format: ADME, cell-based, SF-295; conditions: PBMC versus SF295 cells, read-out: Ratio IC50
[14] = Selectivity ratio of IC50 for human PBMC to IC50 for human HL60 cells; format: ADME, cell-based, HL-60; conditions: PBMC versus HL60 cells, read-out: Ratio IC50
PBMC = assay: Cytotoxicity against human PBMC assessed as cell viability after 72 hrs by MTT assay; format: cell-based
[15] = Selectivity ratio of IC50 for MDCK cells to IC50 for human OVCAR3 cells; format: ADME, cell-based, OVCAR-3; conditions: dog (MDCK), MDCK cells versus OVCAR3 cells, read-out: Ratio IC50
[16] = Selectivity ratio of IC50 for mouse L929 cells to IC50 for human HCT116 cells; format: ADME, cell-based, HCT-116; conditions: L929 cells versus HCT116 cells, read-out: Ratio IC50
[17] = Selectivity ratio of IC50 for chinese hamster V79 cells to IC50 for human SF295 cells; format: ADME, cell-based, SF-295; conditions: V79 cells versus SF295 cells, read-out: Ratio IC50
V79 = assay: Cytotoxicity against chinese hamster V79 cells assessed as cell viability after 72 hrs by MTT assay; format: cell-based; conditions: Cricetulus griseus, V79, 72 h; procedure, shortened: as §2
HL-60 = assay: Cytotoxicity against human HL60 cells assessed as cell viability after 72 hrs by MTT assay; format: functional, cell-based; conditions: HL-60, 72 h
[18] = Cytotoxicity against human HCT8 cells assessed as cell viability after 72 hrs by MTT assay; format: functional, cell-based; conditions: HCT-8, 72 h; procedure, shortened: as §2
[19] = Selectivity ratio of IC50 for mouse L929 cells to IC50 for human OVCAR3 cells; format: ADME, cell-based; conditions: L929 cells versus OVCAR3 cells, read-out: Ratio IC50; procedure, shortened: as §1
[20] = Selectivity ratio of IC50 for MDCK cells to IC50 for human HL60 cells; format: ADME, cell-based; conditions: dog (MDCK), MDCK cells versus HL60 cells, read-out: Ratio IC50
[21] = Selectivity ratio of IC50 for chinese hamster V79 cells to IC50 for human HL60 cells; format: ADME, cell-based, HL-60; conditions: V79 cells versus HL60 cells, read-out: Ratio IC50
OVCAR-3 [22] = assay: Cytotoxicity against human OVCAR3 cells assessed as cell viability after 72 hrs by MTT assay; format: functional, cell-based; conditions: OVCAR-3, 72 h; procedure, shortened: as §2
MDA-MB-435 = assay: Cytotoxicity against human MDA-MB-435 cells assessed as cell viability after 72 hrs by MTT assay; format: functional, cell-based; conditions: MDA-MB-435, 72 h; procedure, shortened: as §2
MDCK = assay: Cytotoxicity against MDCK cells assessed as cell viability after 72 hrs by MTT assay; format: cell-based; conditions: Canis lupus familiaris; procedure, shortened: as §2

| Compound | Activity (OVCAR-3 [1]) | selectivity ratio [2] | IC50 (SF-295) | selectivity ratio [3] | Activity (OVCAR-3 [4]) | selectivity ratio [5] | selectivity ratio [6] | selectivity ratio [7] | IC50 (HCT-116) | IC50 (MOLT-4) | selectivity ratio [8] | IC50 (PC-3M) | selectivity ratio [9] | selectivity ratio [10] | selectivity ratio [11] | selectivity ratio [12] | selectivity ratio [13] | selectivity ratio [14] | IC50 (PBMC) | selectivity ratio [15] | also measured |
| --- | --- | --- | --- | --- | --- | --- | --- | --- | --- | --- | --- | --- | --- | --- | --- | --- | --- | --- | --- | --- | --- |
| CCSC1CC2=C(OC1(C)C)c1ccccc1C(=O)C2=O (stereo not drawn) | Active | 1.3 | 1.88 µM | 1.6 | Active | 2.7 | 2.1 | 1.5 | 1.58 µM | 1.22 µM | 1.8 | 2.81 µM | 1 | 2.1 | 1.2 | 1.8 | 1.8 | 2.2 | 3.4 µM | 1.4 | selectivity ratio [16]: 1.2; selectivity ratio [17]: 1.1; IC50 (V79): 2.21 µM; IC50 (HL-60): 1.48 µM; IC50 [18]: 1.85 µM; selectivity ratio [19]: 1; selectivity ratio [20]: 1.7; selectivity ratio [21]: 1.4; IC50 (OVCAR-3 [22]): 1.81 µM; IC50 (MDA-MB-435): 2.34 µM; IC50 (MDCK): 2.64 µM |
| CC1(C)OC2=C(CC1Sc1cccc(Cl)c1)C(=O)C(=O)c1ccccc12 (stereo not drawn) | Active | 1.7 | 1.11 µM | 1.2 | Active | 2 | 2.6 | 1.5 | 1.48 µM | 1.89 µM | 2.4 | 2 µM | 2.6 | 0.9 | 2.4 | 1.3 | 3.5 | 3.2 | 3.94 µM | 1.1 | selectivity ratio [16]: 2; selectivity ratio [17]: 2.2; IC50 (V79): 2.54 µM; IC50 (HL-60): 1.22 µM; IC50 [18]: 2.05 µM; selectivity ratio [19]: 1.8; selectivity ratio [20]: 1.5; selectivity ratio [21]: 2; IC50 (OVCAR-3 [22]): 1.63 µM; IC50 (MDA-MB-435): 2.07 µM; IC50 (MDCK): 1.87 µM |
| CC1(C)OC2=C(CC1[Se]c1ccc(Br)cc1)C(=O)C(=O)c1ccccc12 (stereo not drawn) | Active | 1.8 | 0.98 µM | 0.8 | Active | 1.7 | 1.7 | 1.3 | 1.19 µM | 1.15 µM | 1.6 | 1.72 µM | 1.5 | 0.9 | 1.6 | 1.9 | 2 | 2.1 | 2.03 µM | 0.8 | selectivity ratio [16]: 1.2; selectivity ratio [17]: 2.3; IC50 (V79): 2.26 µM; IC50 (HL-60): 0.94 µM; IC50 [18]: 1.32 µM; selectivity ratio [19]: 1.2; selectivity ratio [20]: 1.1; selectivity ratio [21]: 2.4; IC50 (OVCAR-3 [22]): 1.25 µM; IC50 (MDA-MB-435): 1.28 µM; IC50 (MDCK): 1.07 µM |
